Test results: ChEMBL document CHEMBL1140235, “Novel 4-(4-aryl)cyclohexyl-1-(2-pyridyl)piperazines as Delta(8)-Delta(7) sterol isomerase (emopamil binding protein) selective ligands with antiproliferative activity” (J Med Chem, 2008)

Tests used:
[1] = molecular target: T1, 3-beta-hydroxysteroid-Delta(8),Delta(7)-isomerase (Cavia porcellus, UniProt Q60490); assay: Displacement of [3H](-)-(S)-emopamil from EBP in guinea pig liver membrane; assay type: cell membranes
T1 sequence (Q60490 whole entry): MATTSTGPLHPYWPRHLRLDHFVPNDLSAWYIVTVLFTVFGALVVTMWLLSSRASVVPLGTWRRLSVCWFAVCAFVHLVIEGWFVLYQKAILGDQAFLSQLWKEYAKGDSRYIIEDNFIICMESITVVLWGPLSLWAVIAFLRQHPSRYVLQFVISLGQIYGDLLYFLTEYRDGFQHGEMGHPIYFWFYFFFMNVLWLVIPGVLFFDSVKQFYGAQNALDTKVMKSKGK
Method in brief: (§1)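 Radioligand displacement run by previously published methods, EBP per Moebius and σ1/σ2 per Matsumoto. Tissues from male Dunkin guinea pigs and Wistar Hannover rats (250–300 g). IC50 from six to nine drug concentrations in two or three experiments, samples in duplicate.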

PC-3 [2] = assay: Antiproliferative activity against human PC3 cells expressing EBP after 48 hrs by MTT assay; assay type: functional, cell-based
Method in brief: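 MTT read-out at 48 h in PC-3 cells grown in RPMI 1640 with 10% FBS, 2 mM glutamine, penicillin/streptomycin, 37 °C, 5% CO2. 10 000 cells/well seeded day 1, drugs added day 2 over 1–100 µM (150 or 300 µM for some references). Solvent controls included. MTT 0.5 mg/mL for 3 h, formazan dissolved in DMSO, absorbance at 570 and 630 nm.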

[3] = Displacement of [3H]-DTG from sigma 2-type opioid receptor in rat liver membrane in presence of (+)-pentazocine; assay type: cell membranes; method in brief: as §1
PC-3 [4] = assay: Cytotoxicity against human PC3 cells assessed as LDH release at 100 uM after 24 hrs relative to untreated control; assay type: functional
Method in brief: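 PC-3 cells exposed to test compound for 24 h at 37 °C, 5% CO2. LDH release into the medium was measured fluorimetrically (ex 560/em 590 nm) after 10 min with substrate mix at room temperature, then stop solution. Total LDH taken from lysed untreated wells. % cytotoxicity = 100 × (treated medium LDH − background)/(total LDH − background).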

[5] = molecular target: Sigma non-opioid intracellular receptor 1 (Cavia porcellus, UniProt Q60492); assay: Displacement of [3H](+)-pentazocine from sigma 1 receptor in guinea pig brain membrane without cerebellum; assay type: cell membranes; method in brief: as §1
Sequence of Sigma non-opioid intracellular receptor 1 (Q60492 whole entry): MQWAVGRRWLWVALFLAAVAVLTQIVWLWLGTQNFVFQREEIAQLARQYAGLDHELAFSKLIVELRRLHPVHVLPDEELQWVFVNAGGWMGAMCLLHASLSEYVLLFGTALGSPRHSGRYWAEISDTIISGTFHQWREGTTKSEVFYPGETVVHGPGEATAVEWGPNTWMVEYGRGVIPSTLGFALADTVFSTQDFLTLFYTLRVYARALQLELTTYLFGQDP

Cavia porcellus = species on record: Cavia porcellus; assay: Selectivity ratio of Ki for sigma 1 receptor in guinea pig brain membrane without cerebellum to Ki for EBP in guinea pig liver membrane; assay type: cell membranes
[6] = Selectivity ratio of Ki for sigma 2 receptor in rat liver membrane to Ki for EBP in guinea pig liver membrane; assay type: cell membranes
D(2) dopamine receptor = D(2) dopamine receptor (Rattus norvegicus, UniProt P61169); assay: Displacement of [3H]spiroperidol from dopamine D2 receptor in rat striatal membrane; assay type: cell membranes, Striatum
Sequence of D(2) dopamine receptor (P61169 whole entry): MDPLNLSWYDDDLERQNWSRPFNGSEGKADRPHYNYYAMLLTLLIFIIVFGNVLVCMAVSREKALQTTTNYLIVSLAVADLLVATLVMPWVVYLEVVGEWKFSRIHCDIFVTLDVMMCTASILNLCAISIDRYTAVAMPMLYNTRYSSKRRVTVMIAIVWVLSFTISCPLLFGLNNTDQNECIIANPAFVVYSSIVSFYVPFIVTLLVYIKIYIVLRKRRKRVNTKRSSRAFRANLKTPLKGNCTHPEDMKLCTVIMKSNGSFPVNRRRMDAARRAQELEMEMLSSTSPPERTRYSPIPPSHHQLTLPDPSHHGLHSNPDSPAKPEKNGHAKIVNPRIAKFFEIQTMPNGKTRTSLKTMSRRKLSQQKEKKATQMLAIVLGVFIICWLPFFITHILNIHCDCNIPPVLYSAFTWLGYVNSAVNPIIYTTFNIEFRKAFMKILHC

[7] = molecular target: T2, Adrenergic receptor alpha-1 (Rattus norvegicus, UniProt P15823+P23944+P43140); assay: Displacement of [3H]prazosin from adrenergic alpha1 receptor in rat cortical membrane; assay type: cell membranes
T2 sequence (P15823 whole entry): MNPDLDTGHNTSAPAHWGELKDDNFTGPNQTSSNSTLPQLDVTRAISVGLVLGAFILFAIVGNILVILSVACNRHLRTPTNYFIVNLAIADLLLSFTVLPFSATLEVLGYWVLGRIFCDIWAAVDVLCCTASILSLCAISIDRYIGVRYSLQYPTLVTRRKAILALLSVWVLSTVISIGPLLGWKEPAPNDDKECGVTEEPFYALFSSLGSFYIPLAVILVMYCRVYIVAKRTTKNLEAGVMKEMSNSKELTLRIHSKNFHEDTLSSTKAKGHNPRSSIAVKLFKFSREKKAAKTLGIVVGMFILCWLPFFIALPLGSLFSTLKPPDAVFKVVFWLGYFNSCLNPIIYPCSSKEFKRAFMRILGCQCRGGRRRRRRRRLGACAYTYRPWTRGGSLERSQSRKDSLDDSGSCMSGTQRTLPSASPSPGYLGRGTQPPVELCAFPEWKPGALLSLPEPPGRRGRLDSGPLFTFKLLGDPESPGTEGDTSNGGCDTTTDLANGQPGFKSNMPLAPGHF
T2 sequence (P23944 whole entry): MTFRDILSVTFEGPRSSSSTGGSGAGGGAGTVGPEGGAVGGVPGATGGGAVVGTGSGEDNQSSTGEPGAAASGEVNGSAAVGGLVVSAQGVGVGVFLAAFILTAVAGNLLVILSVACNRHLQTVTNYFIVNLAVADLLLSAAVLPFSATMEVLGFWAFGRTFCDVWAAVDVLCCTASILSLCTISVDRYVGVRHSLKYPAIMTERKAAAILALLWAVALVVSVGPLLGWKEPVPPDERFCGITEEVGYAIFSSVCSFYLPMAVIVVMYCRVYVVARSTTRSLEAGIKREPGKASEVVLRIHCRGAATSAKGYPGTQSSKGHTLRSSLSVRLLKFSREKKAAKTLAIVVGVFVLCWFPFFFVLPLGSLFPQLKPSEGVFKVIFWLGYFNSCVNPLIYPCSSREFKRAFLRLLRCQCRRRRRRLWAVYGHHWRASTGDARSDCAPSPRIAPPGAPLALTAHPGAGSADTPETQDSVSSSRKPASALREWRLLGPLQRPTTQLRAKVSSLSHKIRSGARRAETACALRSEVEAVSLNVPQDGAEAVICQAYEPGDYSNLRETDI
T2 sequence (P43140 whole entry): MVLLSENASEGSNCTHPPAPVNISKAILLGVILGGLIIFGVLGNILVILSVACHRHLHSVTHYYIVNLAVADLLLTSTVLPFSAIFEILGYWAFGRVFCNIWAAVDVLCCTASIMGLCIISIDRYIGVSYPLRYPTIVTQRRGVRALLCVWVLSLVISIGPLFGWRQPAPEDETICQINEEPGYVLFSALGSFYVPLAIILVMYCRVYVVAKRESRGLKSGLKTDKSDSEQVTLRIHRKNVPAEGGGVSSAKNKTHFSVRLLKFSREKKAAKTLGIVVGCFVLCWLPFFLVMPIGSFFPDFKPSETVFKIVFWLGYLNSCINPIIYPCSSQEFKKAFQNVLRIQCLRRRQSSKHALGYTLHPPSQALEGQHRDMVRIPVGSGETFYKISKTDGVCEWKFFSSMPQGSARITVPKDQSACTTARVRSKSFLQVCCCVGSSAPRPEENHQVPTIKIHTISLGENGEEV

[8] = molecular target: T3, 5-hydroxytryptamine receptor 1A (Rattus norvegicus, UniProt P19327); assay: Displacement of [3H]8OH-DPAT from 5HT1A receptor in rat hippocampal membrane; assay type: cell membranes, Hippocampus
T3 sequence (P19327 whole entry): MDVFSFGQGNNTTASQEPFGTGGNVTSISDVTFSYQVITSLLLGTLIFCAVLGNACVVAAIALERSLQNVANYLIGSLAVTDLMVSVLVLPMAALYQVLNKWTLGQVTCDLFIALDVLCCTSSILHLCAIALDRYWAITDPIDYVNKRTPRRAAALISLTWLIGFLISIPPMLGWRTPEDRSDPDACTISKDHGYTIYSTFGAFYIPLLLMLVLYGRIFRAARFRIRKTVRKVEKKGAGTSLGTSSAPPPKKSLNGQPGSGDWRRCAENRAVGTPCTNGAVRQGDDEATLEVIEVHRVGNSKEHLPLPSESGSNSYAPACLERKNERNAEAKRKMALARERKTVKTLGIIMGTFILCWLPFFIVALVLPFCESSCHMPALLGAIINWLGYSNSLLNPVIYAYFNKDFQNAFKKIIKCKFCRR

| SMILES | Ki [1] [nM] | EC50 (PC-3 [2]) [nM] | Ki [3] [nM] | Activity (PC-3 [4]) [%] | Ki [5] [nM] | Ratio Ki (Cavia porcellus) | Ratio Ki [6] | Ki (D(2) dopamine receptor) [nM] | Ki [7] [nM] | Ki [8] [nM] |
| --- | --- | --- | --- | --- | --- | --- | --- | --- | --- | --- |
| CC(C(O)c1ccc(O)cc1)N1CCC(Cc2ccccc2)CC1 (racemic) [IFENPRODIL] | 16.4 | 25800 | 2.3 | <10 |  |  |  |  |  |  |
| Cc1ccccc1[C@H]1CC[C@@H](N2CCN(c3ccccn3)CC2)CC1 | 5 | 38000 | 71 | <10 | 1000 | 200 | 14 |  |  |  |
| COc1cccc([C@H]2CC[C@@H](N3CCN(c4ccccn4)CC3)CC2)c1 | 45.4 |  | 36.1 | <10 | 178 |  |  | > 850 | 783 | 815 |
| CCCN(CCC)CCc1ccc(OC)c(OCCc2ccccc2)c1 |  | 47000 | 212 | <10 |  |  |  |  |  |  |
| COc1cccc([C@H]2CC[C@H](N3CCN(c4ccccn4)CC3)CC2)c1 | 16.2 | 23000 | 21.9 | <10 | 24.8 |  | 2 |  |  |  |
| COc1cccc(C2=CCC(N3CCN(c4ccccn4)CC3)CC2)c1 (stereo unspecified) | 2640 |  |  | <10 | 220 |  |  |  |  |  |
| COc1ccc([C@H]2CC[C@H](N3CCN(c4ccccn4)CC3)CC2)cc1 | 71.6 |  | 222 | <10 | 291 | 4 | 3 |  |  |  |
| Cc1ccccc1[C@H]1CC[C@H](N2CCN(c3ccccn3)CC2)CC1 | 9.04 |  | 29.6 | <10 | 30.7 | 3.4 | 3.3 |  |  |  |
| CC(C)=CCN1CC[C@]2(C)c3cc(O)ccc3C[C@H]1[C@H]2C [(+)-PENTAZOCINE] | > 10 | 86900 | 1860 | <10 |  |  |  |  |  |  |
| Fc1cccc(F)c1[C@H]1CC[C@H](N2CCN(c3ccccn3)CC2)CC1 | 106 |  | 138 | <10 | 190 | 1.8 | 1.2 |  |  |  |
| Clc1ccccc1[C@H]1CC[C@@H](N2CCN(c3ccccn3)CC2)CC1 | 85.1 |  | 150 | <10 | 1090 | 13 | 1.8 |  |  |  |
| c1ccc([C@H]2CC[C@H](N3CCN(c4ccccn4)CC3)CC2)cc1 | 16.8 |  | 26.9 | <10 | 104 | 6 | 1.6 |  |  |  |
| COc1cccc([C@H]2CC[C@@H](NCCOc3ccccn3)CC2)c1 | 23.5 |  |  | <10 | 7.71 |  |  | 783 | > 850 | 373 |
| c1ccc([C@H]2CC[C@@H](N3CCN(c4ccccn4)CC3)CC2)cc1 | 49.2 |  | 62 | <10 | 802 | 16 | 1.3 |  |  |  |
| COc1ccccc1[C@H]1CC[C@H](N2CCN(c3ccccn3)CC2)CC1 | 13.5 |  | 30 | <10 | 2.86 |  | 1.3 |  |  |  |
| COc1cccc(OC)c1[C@H]1CC[C@@H](N2CCN(c3ccccn3)CC2)CC1 | 4.95 | 12900 | 687 | <10 | > 6000 | > 1210 | 138 |  |  |  |
| COc1cccc(C2=CCC(N3CCN(c4ccccc4)CC3)CC2)c1 (stereo unspecified) | 460 |  |  | <10 |  |  |  |  |  |  |
| Fc1cccc(F)c1[C@H]1CC[C@@H](N2CCN(c3ccccn3)CC2)CC1 | 140 | 37300 | 440 | <10 | 5170 | 37 | 3 |  |  |  |
| Cc1cccc(C)c1[C@H]1CC[C@@H](N2CCN(c3ccccn3)CC2)CC1 | 33.1 |  | 60.2 | <10 | 6.32 | 0.2 | 1.8 |  |  |  |
| COc1cccc([C@H]2CC[C@@H](N3CCN(c4cccc5ccccc45)CC3)CC2)c1 | 16.7 |  |  | <10 | 240 |  |  | 1310 | 5540 | 74 |
| COc1ccc2c(c1)CCC(CN1CCN(c3ccccn3)CC1)C2 (stereo unspecified) | 32.1 |  | 1250 | <10 | 358 |  |  |  |  |  |
| COc1cccc([C@H]2CC[C@@H](N3CCN(c4ccccc4)CC3)CC2)c1 | 1710 |  |  | <10 |  |  |  | 2380 | 2250 | 183 |
| Cc1cccc(C)c1C1=CCC(N2CCN(c3ccccn3)CC2)CC1 (racemic) | 46.7 |  | 113 | <10 | 177 | 3.8 | 2.4 |  |  |  |
| COc1cccc(OC)c1[C@H]1CC[C@H](N2CCN(c3ccccn3)CC2)CC1 | 7 |  | 25 | <10 | 215 | 31 | 3.6 |  |  |  |
| Clc1ccccc1[C@H]1CC[C@H](N2CCN(c3ccccn3)CC2)CC1 | 7.21 |  | 29.1 | <10 | 190 | 26 | 4 |  |  |  |
